{"source": "ChEMBL document CHEMBL4052661", "about": "“Structure Based Design of N-(3-((1H-Pyrazolo[3,4-b]pyridin-5-yl)ethynyl)benzenesulfonamides as Selective Leucine-Zipper and Sterile-α Motif Kinase (ZAK) Inhibitors” (J Med Chem, 2017)", "key": {"[1]": {"target": "T1, Mitogen-activated protein kinase kinase kinase 20 (Homo sapiens, UniProt Q9NYL2)", "T1 sequence (Q9NYL2 whole entry)": "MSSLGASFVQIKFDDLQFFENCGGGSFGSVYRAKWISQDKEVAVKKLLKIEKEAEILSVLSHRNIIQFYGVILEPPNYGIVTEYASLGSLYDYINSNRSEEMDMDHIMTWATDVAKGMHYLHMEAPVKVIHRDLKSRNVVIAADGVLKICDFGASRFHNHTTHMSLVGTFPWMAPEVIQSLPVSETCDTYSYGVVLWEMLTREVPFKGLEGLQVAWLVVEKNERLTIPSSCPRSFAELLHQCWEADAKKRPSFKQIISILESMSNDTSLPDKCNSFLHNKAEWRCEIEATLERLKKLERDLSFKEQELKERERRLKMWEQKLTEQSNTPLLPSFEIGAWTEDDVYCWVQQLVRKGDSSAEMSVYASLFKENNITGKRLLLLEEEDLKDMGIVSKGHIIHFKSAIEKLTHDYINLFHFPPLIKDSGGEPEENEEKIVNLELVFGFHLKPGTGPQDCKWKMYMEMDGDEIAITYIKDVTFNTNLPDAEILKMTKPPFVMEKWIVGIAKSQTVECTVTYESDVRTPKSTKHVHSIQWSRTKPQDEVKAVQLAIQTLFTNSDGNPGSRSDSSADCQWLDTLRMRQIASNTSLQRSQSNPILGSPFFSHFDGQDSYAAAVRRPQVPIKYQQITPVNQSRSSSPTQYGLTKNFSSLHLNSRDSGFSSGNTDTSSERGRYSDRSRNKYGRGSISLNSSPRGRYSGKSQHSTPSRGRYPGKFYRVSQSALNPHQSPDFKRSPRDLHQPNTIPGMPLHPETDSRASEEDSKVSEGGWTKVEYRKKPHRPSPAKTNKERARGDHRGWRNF", "assay": "Inhibition of N-terminal GST-tagged recombinant human full-length ZAK expressed in baculovirus infected Sf9 insect cells using MBP as substrate after 30 mins by ADP-Glo assay", "method_in_brief": "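ZAK activity by ADP-Glo luminescence with MBP as substrate, ATP and serially diluted compound. Reaction started by adding ATP and run 30 min at room temperature. ADP-Glo reagent was added to stop it (40 min), then detection reagent for 30 min before reading luminescence. Curves fitted; each experiment repeated at least 3 times.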"}, "[2]": {"target": "T1, Mitogen-activated protein kinase kinase kinase 20"}, "[3]": {"target": "Serine/threonine-protein kinase B-raf (Homo sapiens, UniProt P15056)", "sequence (P15056 whole entry)": "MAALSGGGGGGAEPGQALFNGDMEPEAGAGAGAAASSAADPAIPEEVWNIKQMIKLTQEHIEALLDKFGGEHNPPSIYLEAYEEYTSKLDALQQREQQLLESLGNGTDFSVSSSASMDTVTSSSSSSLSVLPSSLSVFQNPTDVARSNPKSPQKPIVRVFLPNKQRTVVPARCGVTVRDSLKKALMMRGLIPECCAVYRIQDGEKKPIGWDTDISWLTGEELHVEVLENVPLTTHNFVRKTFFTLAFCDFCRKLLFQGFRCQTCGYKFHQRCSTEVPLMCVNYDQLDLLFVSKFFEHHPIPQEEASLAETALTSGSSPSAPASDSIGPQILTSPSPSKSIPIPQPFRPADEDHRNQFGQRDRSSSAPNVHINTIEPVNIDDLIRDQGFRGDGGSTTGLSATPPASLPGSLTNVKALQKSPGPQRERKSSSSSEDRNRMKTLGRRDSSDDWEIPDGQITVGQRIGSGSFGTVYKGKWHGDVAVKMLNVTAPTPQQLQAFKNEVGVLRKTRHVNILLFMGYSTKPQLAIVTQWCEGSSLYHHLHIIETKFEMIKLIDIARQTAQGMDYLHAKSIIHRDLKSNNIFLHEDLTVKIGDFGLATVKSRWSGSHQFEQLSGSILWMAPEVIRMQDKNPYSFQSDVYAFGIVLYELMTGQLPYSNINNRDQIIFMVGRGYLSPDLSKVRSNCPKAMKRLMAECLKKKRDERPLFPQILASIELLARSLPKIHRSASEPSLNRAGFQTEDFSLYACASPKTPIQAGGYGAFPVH", "assay": "Inhibition of wild type GST-tagged recombinant human full-length B-RAF expressed in baculovirus expression system using Ser/Thr3 as substrate after 1 hr by FRET-based Z'-Lyte assay", "method_in_brief": "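Z'-Lyte FRET assay with Ser/Thr3 peptide in kinase buffer; the final reaction held 0.002 ng B-Raf for wild type. Incubated 1 h at room temperature, then 1 h development to cleave nonphosphorylated peptide, then stop reagent. Means of 3 independent experiments.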"}, "[4]": {"target": "Serine/threonine-protein kinase B-raf (Homo sapiens, UniProt P15056, V600E)", "sequence (P15056 2-766 V600E limits assumed)": "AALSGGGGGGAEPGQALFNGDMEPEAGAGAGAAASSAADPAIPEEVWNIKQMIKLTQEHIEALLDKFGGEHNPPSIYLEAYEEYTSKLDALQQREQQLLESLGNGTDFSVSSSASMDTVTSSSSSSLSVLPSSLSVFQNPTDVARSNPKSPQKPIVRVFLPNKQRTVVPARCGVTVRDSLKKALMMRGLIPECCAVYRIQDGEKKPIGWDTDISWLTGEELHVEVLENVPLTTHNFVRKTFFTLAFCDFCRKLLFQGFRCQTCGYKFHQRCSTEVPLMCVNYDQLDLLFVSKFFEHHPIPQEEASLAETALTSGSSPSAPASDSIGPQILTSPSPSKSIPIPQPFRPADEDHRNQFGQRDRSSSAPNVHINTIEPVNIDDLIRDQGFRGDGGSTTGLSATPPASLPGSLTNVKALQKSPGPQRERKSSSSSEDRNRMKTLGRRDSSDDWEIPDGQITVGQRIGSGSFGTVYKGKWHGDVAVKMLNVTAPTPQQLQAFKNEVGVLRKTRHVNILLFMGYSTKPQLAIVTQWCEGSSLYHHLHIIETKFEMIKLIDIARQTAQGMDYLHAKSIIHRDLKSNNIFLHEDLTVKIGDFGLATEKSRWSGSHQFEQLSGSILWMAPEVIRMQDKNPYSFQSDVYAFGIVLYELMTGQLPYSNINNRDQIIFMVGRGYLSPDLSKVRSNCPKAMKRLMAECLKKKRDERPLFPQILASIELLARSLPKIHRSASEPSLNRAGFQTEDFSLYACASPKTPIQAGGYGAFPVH", "assay": "Inhibition of recombinant human B-RAF V600E mutant using Ser/Thr3 as substrate after 1 hr by FRET-based Z'-Lyte assay"}}}
{"smiles": "CCCS(=O)(=O)Nc1ccc(F)c(C(=O)c2c[nH]c3ncc(-c4ccc(Cl)cc4)cc23)c1F", "note": "[VEMURAFENIB]", "values": [{"measurement": "IC50", "setting": "[1]", "value": 31.4, "unit": "nM"}, {"measurement": "IC50", "setting": "[2]", "value": 23, "unit": "nM"}]}
{"smiles": "COc1n[nH]c2ncc(C#Cc3c(F)ccc(NS(=O)(=O)c4cccc(C)c4)c3F)cc12", "values": [{"measurement": "IC50", "setting": "[1]", "value": 12.1, "unit": "nM"}, {"measurement": "IC50", "setting": "[3]", "value": "> 10000", "unit": "nM"}, {"measurement": "IC50", "setting": "[4]", "value": "> 10000", "unit": "nM"}]}
{"smiles": "CC(C)Oc1n[nH]c2ncc(C#Cc3c(F)ccc(NS(=O)(=O)c4cccc(Cl)c4)c3F)cc12", "values": [{"measurement": "IC50", "setting": "[1]", "value": 42.7, "unit": "nM"}, {"measurement": "IC50", "setting": "[3]", "value": "> 10000", "unit": "nM"}, {"measurement": "IC50", "setting": "[4]", "value": "> 2000", "unit": "nM"}]}
{"smiles": "O=S(=O)(Nc1ccc(F)c(C#Cc2ccc3[nH]ncc3c2)c1F)c1cccc(Cl)c1", "values": [{"measurement": "IC50", "setting": "[1]", "value": 994, "unit": "nM"}, {"measurement": "IC50", "setting": "[3]", "value": "> 10000", "unit": "nM"}, {"measurement": "IC50", "setting": "[4]", "value": "> 10000", "unit": "nM"}]}
{"smiles": "COc1n[nH]c2ncc(C#Cc3c(F)ccc(NS(=O)(=O)c4ccccc4)c3F)cc12", "values": [{"measurement": "IC50", "setting": "[1]", "value": 19.2, "unit": "nM"}, {"measurement": "IC50", "setting": "[3]", "value": "> 10000", "unit": "nM"}, {"measurement": "IC50", "setting": "[4]", "value": 169, "unit": "nM"}]}
{"smiles": "COc1cccc(S(=O)(=O)Nc2ccc(F)c(C#Cc3cnc4[nH]nc(OC)c4c3)c2F)c1", "values": [{"measurement": "IC50", "setting": "[1]", "value": 7.5, "unit": "nM"}, {"measurement": "IC50", "setting": "[3]", "value": "> 1000", "unit": "nM"}, {"measurement": "IC50", "setting": "[4]", "value": "> 7000", "unit": "nM"}]}
{"smiles": "COc1n[nH]c2ncc(C#Cc3c(F)ccc(NS(=O)(=O)c4cccc(Cl)c4Cl)c3F)cc12", "values": [{"measurement": "IC50", "setting": "[1]", "value": 9.6, "unit": "nM"}, {"measurement": "IC50", "setting": "[3]", "value": "> 2000", "unit": "nM"}, {"measurement": "IC50", "setting": "[4]", "value": "> 10000", "unit": "nM"}]}
{"smiles": "O=S(=O)(Nc1ccc(F)c(C#Cc2cnc3[nH]ncc3c2)c1F)c1cccc(Cl)c1", "values": [{"measurement": "IC50", "setting": "[1]", "value": 5.1, "unit": "nM"}, {"measurement": "IC50", "setting": "[3]", "value": "> 5000", "unit": "nM"}, {"measurement": "IC50", "setting": "[4]", "value": "> 10000", "unit": "nM"}]}
